# Experiments:
# CHO-K1 [1] = experiment: Inhibition of spermidine uptake in chinese hamster CHO-K1 cells assessed as decrease in cell growth by measuring cellular ATP content measured after 48 hrs in presence of DFMO and spermidine by ATPlite assay; conditions: Cricetulus griseus, CHO-K1, 48 h
# CHO-K1 [2] = experiment: Cytotoxicity against chinese hamster CHO-K1 cells assessed as decrease in cell viability measured after 48 hrs by ATPlite assay; type: toxicity, cell-based, Cricetulus griseus; conditions: cho-k1, 48 h
# Outline: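 CHO-K1 cells dosed alone in 384-well format in parallel with Assays 1 and 2; MTC taken as highest concentration giving ≥90% relative growth versus untreated control; typical error ±10% (n = 3).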
# [3] = Inhibition of spermidine uptake chinese hamster CHO-K1 cells assessed as decrease in cell growth by measuring cellular ATP content measured after 48 hrs in presence of DFMO and spermidine by ATPlite assay; type: functional, cell-based; conditions: Cricetulus griseus, CHO-K1, 48 h
# L3.6pl [4] = experiment: Inhibition of polyamine uptake in human L3.6pl cells assessed as inhibition of Ant44-induced toxicity by measuring cellular ATP content at MTC measured after 72 hrs in presence of Ant44 by ATPlite assay; type: functional
# Outline: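 L3.6pl cells, Ant44 challenge over 72 h, compound dosed up to its MTC; ECx = percentage effect at the MTC on scale from Ant44-only (50% growth) to untreated (100%); average of ≥2 experiments in triplicate (n ≥ 6).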
# L3.6pl [5] = experiment: Cytotoxicity against human L3.6pl cells assessed as cell viability measured after 72 hrs by ATPlite assay; type: toxicity, cell-based
# Outline: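 L3.6pl human pancreatic cancer cells in 96-well format were exposed to compound alone for 72 h. Growth was expressed relative to an untreated control. MTC is the highest concentration with relative growth still >90%. […] Data come from two or more experiments, each run in triplicate (n ≥ 6).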
# [6] = Cytotoxicity against human L3.6pl cells assessed as inhibition of cell growth measured after 72 hrs by ATPlite assay; type: toxicity, cell-based
# [7] = Inhibition of spermidine uptake in human L3.6pl cells assessed as inhibition of cell growth by measuring cellular ATP content at MTC measured after 72 hrs in presence of DFMO and spermidine by ATPlite assay; type: functional
# Outline: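 L3.6pl cells with DFMO and spermidine over 72 h, compound dosed up to its MTC; ECx = percentage effect at the MTC on scale between DFMO-only (50%) and DFMO + Spd (100%) controls; average of ≥2 experiments in triplicate (n ≥ 6).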
Structure (SMILES),EC50 (CHO-K1 [1]),MTC (CHO-K1 [2]),EC50 [3],inhibition (INH) (L3.6pl [4]),MTC (L3.6pl [5]),IC50 at 72 h [6],inhibition (INH) [7]
Cc1cccc(N2CCN(c3ccc(NC(=O)c4ccccc4Cl)c(C(=O)O)c3)CC2)c1C,22 µM,26 µM,,,,,
O=C(Nc1ccc(N2CCN(c3ccccc3F)CC2)c(C(=O)O)c1)c1ccc(Cl)cc1,> 40 µM,> 40 µM,,,,,
COc1ccccc1C(=O)Nc1ccc(N2CCC(Oc3ccccc3)CC2)cc1C(=O)O,19 µM,> 40 µM,32 µM,35%,10 µM,38.6 µM,45%
Cc1ccc(C)c(N2CCN(c3ccc(NC(=O)c4ccc(Cl)cc4)cc3C(=O)O)CC2)c1,> 40 µM,> 40 µM,,,,,
COc1ccccc1C(=O)Nc1ccc(N2CCN(C(=O)c3ccccn3)CC2)cc1C(=O)O,> 40 µM,> 40 µM,> 40 µM,,10 µM,> 10 µM,
COc1ccc(CC(=O)Nc2ccc(N3CCN(c4cc(Cl)ccc4C)CC3)cc2C(=O)O)cc1,25 µM,24 µM,32 µM,,,,
COc1ccc(C(=O)Nc2ccc(N3CCN(c4cc(Cl)ccc4C)CC3)c(C(=O)O)c2)cc1,5 µM,14 µM,,,,,
COc1ccccc1C(=O)Nc1ccc(N2CCN(c3cccc(C)c3C)CC2)cc1C(=O)O,23 µM,28 µM,2 µM,,8 µM,22.9 µM,
COc1ccccc1N1CCN(c2ccc(N3C(=O)CCC3=O)cc2[N+](=O)[O-])CC1,30 µM,27 µM,,,,,
COC(=O)c1cc(N2CCN(c3cc(Cl)ccc3C)CC2)ccc1NC(=O)c1ccc(OC)cc1OC,> 40 µM,> 40 µM,> 40 µM,,,,
COc1ccc(C(=O)Nc2ccc(N3CCN(c4cccc(Cl)c4)CC3)cc2C(=O)O)cc1,17 µM,20 µM,,,,,
COc1ccc(C(=O)Nc2ccc(N3CCC(C(N)=O)CC3)cc2C(=O)O)cc1,> 40 µM,22 µM,> 40 µM,,,,
COC(=O)c1cc(N2CCN(c3cc(Cl)ccc3C)CC2)ccc1NC(=O)c1ccc(OC)cc1,> 40 µM,> 40 µM,> 40 µM,,,,
COc1ccc(N2CCN(c3ccc(NC(=O)C4CCCCC4)cc3C#N)CC2)cc1,23 µM,17 µM,> 40 µM,,,,
Cc1cccc(N2CCN(c3ccc(NC(=O)c4cccc(Cl)c4)c(C(=O)O)c3)CC2)c1C,8 µM,10 µM,,,,,
COCCNC(=O)CN1CCN(c2ccc(NC(=O)c3ccc(OC)cc3)c(C(=O)O)c2)CC1,> 40 µM,> 40 µM,,,,,
COc1ccc(C(=O)Nc2ccc(N3CCN(c4ccc(OC)cc4)CC3)cc2C(=O)O)cc1,> 40 µM,> 40 µM,> 40 µM,,,,
CCN(CC)C(=O)CN1CCN(c2ccc(NC(=O)c3ccc(OC)cc3)c(C(=O)O)c2)CC1,> 40 µM,28 µM,> 40 µM,,,,
COc1ccccc1C(=O)Nc1ccc(N2CCN(c3cc(Cl)ccc3C)CC2)cc1C(=O)O,21 µM,19 µM,2 µM,,7 µM,29.1 µM,
COc1ccccc1C(=O)Nc1ccc(N2CCC(c3ccccc3)CC2)cc1C(=O)O,21 µM,> 40 µM,18 µM,,9 µM,46.3 µM,
Cc1ccccc1C(=O)Nc1ccc(N2CCN(c3cc(Cl)ccc3C)CC2)c(C(=O)O)c1,> 40 µM,> 40 µM,> 40 µM,,,,
COc1ccccc1C(=O)Nc1ccc(N2CCN(CCCc3ccccc3)CC2)cc1C(=O)O,> 40 µM,> 40 µM,> 40 µM,,10 µM,> 10 µM,
COc1ccccc1N1CCN(c2ccc(NC(=O)c3ccccc3)cc2C(=O)O)CC1,> 40 µM,> 40 µM,,,,,
CCOc1ccccc1N1CCN(c2ccc(NC(=O)c3ccc(OC)cc3)c(C(=O)O)c2)CC1,20 µM,37 µM,,,10 µM,> 20 µM,
COc1ccc(C(=O)Nc2ccc(N3CCN(c4ccccc4)CC3)cc2C(=O)O)cc1,15 µM,17 µM,> 40 µM,,,,
Cc1ccc(CC(=O)Nc2ccc(N3CCN(c4ccccc4Cl)CC3)cc2C(=O)O)cc1,32 µM,> 40 µM,16 µM,,,,

Structure (SMILES),EC50 (CHO-K1 [1]),MTC (CHO-K1 [2]),EC50 [3],inhibition (INH) (L3.6pl [4]),MTC (L3.6pl [5]),IC50 at 72 h [6],inhibition (INH) [7]
COc1ccccc1C(=O)Nc1ccc(N2CCN(c3ccccn3)CC2)cc1C(=O)O,,21 µM,4 µM,,2 µM,> 100 µM,
COc1ccc(C(=O)Nc2ccc(N3CCN(c4cccc(C)c4)CC3)cc2C(=O)O)cc1,16 µM,22 µM,> 40 µM,,,,
COc1ccccc1C(=O)Nc1ccc(N2CCN(Cc3ccccn3)CC2)cc1C(=O)O,10 µM,> 40 µM,,,10 µM,> 100 µM,
O=C(Nc1ccc(N2CCN(c3ccccn3)CC2)cc1C(=O)O)c1ccco1,> 40 µM,> 40 µM,> 40 µM,41%,12 µM,> 50 µM,31%
COc1ccc(C(=O)Nc2ccc(N3CCN(c4cc(Cl)ccc4C)CC3)cc2C(=O)O)c(OC)c1,> 40 µM,> 40 µM,> 40 µM,,40 µM,61.6 µM,
COc1ccc(C(=O)Nc2ccc(N3CCN(c4ccc(C(C)=O)cc4)CC3)cc2C(=O)O)cc1,21 µM,20 µM,> 40 µM,,,,
COc1ccc(C(=O)Nc2ccc(N3CCC(N4CCCCC4)CC3)cc2C(=O)O)cc1,> 40 µM,> 40 µM,,,,,
COc1ccc(C(=O)Nc2ccc(N3CCN(C4CCCCC4)CC3)cc2C(=O)O)cc1,> 40 µM,> 40 µM,,,,,
COc1ccccc1C(=O)Nc1ccc(N2CCN(Cc3ccccc3)CC2)cc1C(=O)O,> 40 µM,> 40 µM,> 40 µM,,10 µM,> 10 µM,
COc1ccccc1N1CCN(c2ccc(NC(=O)c3ccccc3-c3cccs3)cc2C(=O)O)CC1,27 µM,> 40 µM,> 40 µM,,,,
COC(=O)c1cc(CN2CCN(c3ccccn3)CC2)ccc1NC(=O)c1ccccc1OC,> 20 µM,> 20 µM,> 20 µM,,,,
COc1ccc(C(=O)Nc2ccc(N3CCC(c4cccc(C)c4)C3)cc2C(=O)O)cc1 (stereo not given),> 40 µM,> 40 µM,> 40 µM,,25 µM,39.9 µM,
COc1ccc(C(=O)Nc2ccc(N3CCN(c4ccccc4F)CC3)cc2C(=O)O)cc1,33 µM,25 µM,,,,,
COc1ccccc1C(=O)Nc1ccc(CN2CCN(c3ccccn3)CC2)cc1C(=O)O,> 40 µM,> 40 µM,> 40 µM,,10 µM,> 10 µM,
Cc1ccc(C)c(N2CCN(c3ccc(N4C(=O)CC(c5ccccc5)C4=O)cc3[N+](=O)[O-])CC2)c1 (stereo not given),27 µM,32 µM,,,,,
COc1ccccc1N1CCN(c2ccc(NC(=O)c3ccccc3Cl)c(C(=O)O)c2)CC1,26 µM,36 µM,16 µM,,,,
COC(=O)c1cc(N2CCN(c3cc(Cl)ccc3C)CC2)ccc1NC(=O)c1ccccc1OC,> 40 µM,> 40 µM,> 40 µM,,,,
Cc1ccc(C(=O)Nc2ccc(N3CCN(c4cc(Cl)ccc4C)CC3)c(C(=O)O)c2)cc1,5 µM,12 µM,,,,,
Cc1ccccc1CN1CCN(c2ccc(NC(=O)C(C)(C)C)cc2)CC1,2 µM,2 µM,,15%,10 µM,> 10 µM,15%
COc1ccccc1C(=O)Nc1ccc(N2CCN(c3ccccn3)CC2)cc1,> 40 µM,14 µM,> 40 µM,,10 µM,> 10 µM,
CCOC(=O)N1CCN(c2ccc(NC(=O)c3ccc(OC)cc3)c(C(=O)O)c2)CC1,> 40 µM,34 µM,> 40 µM,,,,
COc1ccc(C(=O)Nc2ccc(N3CCN(c4ccccc4Cl)CC3)cc2C(=O)O)cc1,27 µM,28 µM,,27%,90 µM,125 µM,2%
O=C(Nc1ccc(N2CCN(C3CCCCC3)CC2)cc1C(=O)O)c1ccc(F)cc1,> 40 µM,> 40 µM,,,,,
COc1ccc(C(=O)Nc2ccc(N3CCCN(c4ncccn4)CC3)cc2C(=O)O)cc1,,> 40 µM,12 µM,,25 µM,> 30 µM,
Cc1cccc(N2CCN(c3ccc(NC(=O)c4ccccc4F)cc3C(=O)O)CC2C)c1 (stereo not given),> 40 µM,> 40 µM,,,,,
